The source of these data is PubChem BioAssay.

The nature of test [1]: Her2 expression decrease, cell viability multiplex – SKBR3 breast tumor cells, AlphaScreen, ATP viability, primary screen (AID 461).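 For Her2 level: lower value means less Her2 protein in the cells.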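 For viability: percent of carrier control wells set as 100% viability.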 The settings on record: SKBR3 Her2 protein level, 18-24 h, measured here: SKBR3 viability, ATP luminescence, at 10 µM. (In general: In Alpha technology, singlet oxygen from a donor bead excites a nearby acceptor bead.)
For test [2], the target named is Receptor tyrosine-protein kinase erbB-2 (Homo sapiens) (UniProt P04626). The description is as above. The settings on record: 18-24 h, at 10 µM, stronger effect = lower value.
A short description of test [3]: reduced viability of SK-BR-3 breast cancer cells – cell-based, 24 h, human, pilot screen (AID 572;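 active = viability at or below 10% of carrier control in both of two separate runs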;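 note: compound exposure lasted between 18 and 24 h rather than exactly 24 h; 100% = carrier-treated control wells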). The settings on record: SK-BR-3 viability, CellTiter-Glo luminescence, at 10 µM, stronger effect = lower value. (In ATP-based viability assays light output follows the ATP content of the culture.)
A short description of test [4]: HUVEC growth inhibition – cell-based, human, primary screen (AID 575;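 active = viability at or below 30% in both replicate assays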;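 note: 100% = median of untreated cell wells with 0.1% DMSO on each plate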). To be noted: HUVEC proliferation, CellTiter-Glo luminescence, 72 h; at 10 µM; stronger effect = lower value. The procedure, abridged:
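Test system: HUVEC primary cells. Quantity: 1250 endothelial cells in each well. Dosing: single-point 10 µM, DMSO 0.1% final. Incubation: 72 h treatment at 37 °C. Measured by: CTG luminescence. Control set: DMSO cell controls and MePR drug controls. Plate: collagen-coated 384-well format.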

Test [5] can be described thus: H69AR cell proliferation blockers – human, duplicate replicates, primary screen (AID 580;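 active = viability at or under a set limit in both replicates, limit being median viability minus 3 SD, cut at about 48% in these data, passing the limit was not always enough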;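 note: 100% = mean luminescence of untreated wells and 0% = no signal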). The settings on record: H69AR lung tumor cells viability, ATP luminescence, 72 h; at 10 µM; stronger effect = lower value.
Test [6] can be described thus: MRP1 drug-resistance reversers in H69AR cells – cell-based, doxorubicin co-treatment, pilot screen (AID 601;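 active = viability loss from added drug above about 55%, and viability with drug at most 40%, in both replicates, limit read from the data, passing the limit was not always enough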). The settings on record: CellTiter-Glo, 72 h, at 10 µM; for differential viability (reversal): stronger effect = higher value.
Test [7] can be described thus: yeast transport mutant growth inhibition pilot in 384-well plates, post-Golgi transport modulator project (AID 636; in the data active = inhibition above about 31%). To be noted: absorbance 615 nm, about 18 h, stronger effect = higher value.
Test [8] can be described thus: growth suppression of yeast trafficking mutant, preliminary HTS, modulators of trafficking downstream of Golgi apparatus project, 1536-format plate, OD 615 nm (AID 637; in the data active = inhibition above about 30%). To be noted: yeast transport mutant growth, absorbance 615 nm, 18 h; stronger effect = higher value.
[9] abbreviates: H69AR cells + 2 uM doxorubicin, measured here: viability with 2 uM doxorubicin, stronger effect = lower value.
The mark [10] stands for this setting: H69AR cells, compound alone cytotoxicity.

SMILES strings stand for the structures. Calls of active or inactive are those of the source.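 Rule for the calls, unless noted: active = Her2 level under about 52% in both replicate screens, with viability over 70% of control (limit read from the data); inconclusive = Her2 under the limit in one screen only, or viability under 70%; inactive = Her2 level above the set limit.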

Chain of Receptor tyrosine-protein kinase erbB-2 (Homo sapiens) (P04626 whole entry, looked up): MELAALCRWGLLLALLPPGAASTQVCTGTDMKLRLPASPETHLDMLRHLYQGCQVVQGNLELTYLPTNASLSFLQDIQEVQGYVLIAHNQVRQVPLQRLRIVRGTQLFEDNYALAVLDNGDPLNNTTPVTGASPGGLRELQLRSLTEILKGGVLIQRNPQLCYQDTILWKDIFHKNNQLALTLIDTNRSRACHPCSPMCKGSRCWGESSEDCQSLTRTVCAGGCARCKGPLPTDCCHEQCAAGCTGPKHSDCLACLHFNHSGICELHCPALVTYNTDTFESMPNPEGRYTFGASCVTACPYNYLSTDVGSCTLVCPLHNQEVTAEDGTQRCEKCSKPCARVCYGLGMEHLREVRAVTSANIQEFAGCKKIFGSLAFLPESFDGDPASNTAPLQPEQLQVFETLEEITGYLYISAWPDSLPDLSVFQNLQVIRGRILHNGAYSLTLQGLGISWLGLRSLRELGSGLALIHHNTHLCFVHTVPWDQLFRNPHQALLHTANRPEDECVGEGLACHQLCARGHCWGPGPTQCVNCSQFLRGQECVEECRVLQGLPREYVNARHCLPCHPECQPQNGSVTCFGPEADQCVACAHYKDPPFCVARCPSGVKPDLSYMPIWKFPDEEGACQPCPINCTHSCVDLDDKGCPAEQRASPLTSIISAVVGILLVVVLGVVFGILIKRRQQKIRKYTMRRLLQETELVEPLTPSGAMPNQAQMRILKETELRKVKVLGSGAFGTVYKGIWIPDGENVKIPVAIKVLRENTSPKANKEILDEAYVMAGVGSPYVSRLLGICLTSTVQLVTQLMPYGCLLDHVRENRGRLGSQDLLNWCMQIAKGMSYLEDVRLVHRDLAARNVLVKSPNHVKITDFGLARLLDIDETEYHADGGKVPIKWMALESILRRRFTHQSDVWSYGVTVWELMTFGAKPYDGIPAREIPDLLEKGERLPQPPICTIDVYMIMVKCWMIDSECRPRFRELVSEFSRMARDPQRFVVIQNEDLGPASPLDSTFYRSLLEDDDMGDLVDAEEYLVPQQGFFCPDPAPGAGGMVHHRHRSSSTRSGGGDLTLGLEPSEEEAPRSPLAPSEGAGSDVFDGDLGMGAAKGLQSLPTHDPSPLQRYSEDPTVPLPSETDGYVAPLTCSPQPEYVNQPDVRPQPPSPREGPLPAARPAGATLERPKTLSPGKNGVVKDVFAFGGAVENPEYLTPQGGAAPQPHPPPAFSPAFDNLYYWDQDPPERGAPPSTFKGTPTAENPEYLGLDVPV

Broadly, the viability is a read-out of living cells in per cent, often relative to untreated cells. What is called inhibition is the drop in the measured response relative to a control, in per cent. As to `O=C(CSc1ncnc2ccccc12)NCCCO`, the viability in test [1] was 104%; in test [3], 104% (inactive); in test [4] it was 103% (inactive); in test [5] it was 103% (inactive); in test [6] (setting [9]) it was 91.1%; in test [6] (setting [10]), 103%. Besides, the Her2 level in test [2] was 80% (inactive). In addition, the differential viability (reversal) in test [6] (H69AR cells + 2 uM doxorubicin) is 12.2% (inactive). For the same compound, the figures for the inhibition in test [7] and in test [8] were -0.65% (inactive) and 4.92% (inactive), respectively.
Turning to `CC(NO)C(C)(C)NO` (stereo not given), the viability is 92% in test [1]; 92% (inactive) in test [3]; 92.3% (inactive) in test [4]; 100% (inactive) in test [5]; 89.2% in test [6] (setting [9]); 100% in test [6] (setting [10]). Also, the Her2 level in test [2] is 101% (inactive). In test [6] (H69AR cells + 2 uM doxorubicin), the differential viability (reversal) was 11.2% (inactive). In addition, the inhibition in test [7] is -2.67% (inactive); in test [8], 12.1% (inactive).
Consider `CC(C)=CC(=O)N1CCCc2ccccc21`, for which the viability in test [1] was 112%; in test [3], 112% (inactive); in test [4], 105% (inactive); in test [5] it was 98.4% (inactive); in test [6] (setting [9]) it was 93.2%; in test [6] (setting [10]) it was 98.4%. In addition, the Her2 level in test [2] is 90% (inactive). Besides, the differential viability (reversal) in test [6] (H69AR cells + 2 uM doxorubicin) was 5.13% (inactive). Further, the inhibition is -4.53% (inactive) in test [7] and -7.21% (inactive) in test [8].
Turning to `Cn1c(=O)c2c(nc(SCCCO)n2Cc2ccccc2Cl)n(C)c1=O`, the viability was 80.5% in test [1]; 80.5% (inactive) in test [3]; 67.2% (inactive) in test [4]; 79.3% (inactive) in test [5]; 27.9% in test [6] (setting [9]); 79.3% in test [6] (setting [10]). Also, the Her2 level in test [2] is 78.5% (inactive). For the same compound, the differential viability (reversal) in test [6] (H69AR cells + 2 uM doxorubicin) is 51.5% (inactive). The inhibition in test [7] is -1.6% (inactive); in test [8] it was 2.62% (inactive).
With `O=C(COC(=O)C1=COCCO1)Nc1ccccc1Oc1ccccc1`, the viability in test [1] is 113%; in test [3] it was 113% (inactive); in test [4], 97.8% (inactive); in test [5], 93.8% (inactive); in test [6] (setting [9]), 88.3%; in test [6] (setting [10]) it was 93.8%. Besides, the Her2 level in test [2] was 95% (inactive). Also, in test [6] (H69AR cells + 2 uM doxorubicin), the differential viability (reversal) was 5.48% (inactive). In addition, the results for the inhibition in test [7] and in test [8] were -7.37% (inactive) and -1.64% (inactive), respectively.
`COc1cc(=O)[nH]c(SCc2c(F)c(F)c(F)c(F)c2F)n1`: the viability was 95% in test [1]; 95% (inactive) in test [3]; 94% (inactive) in test [4]; 91.5% (inactive) in test [5]; 93.2% in test [6] (setting [9]); 91.5% in test [6] (setting [10]). Further, the Her2 level in test [2] is 95.5% (inactive). Also, the differential viability (reversal) in test [6] (H69AR cells + 2 uM doxorubicin) is -1.69% (inactive). For the same compound, the inhibition was -5.6% (inactive) in test [7] and -10% (inactive) in test [8].
`O=C(CSc1nnc(CNC(=O)c2c(F)cccc2Cl)o1)c1ccccc1`: the viability is 94.5% in test [1]; 94.5% (inactive) in test [3]; 112% (inactive) in test [4]; 92.1% (inactive) in test [5]; 93.7% in test [6] (setting [9]); 92.1% in test [6] (setting [10]). Moreover, in test [2], the Her2 level was 107% (inactive). Besides, in test [6] (H69AR cells + 2 uM doxorubicin), the differential viability (reversal) is -1.57% (inactive). Also, the inhibition in test [7] was 0.38% (inactive); in test [8], -0.67% (inactive).
As for `Cc1c(C(=O)O)sc2nc3n(c(=O)c12)CCC(C)CC3` (stereo not given), the viability in test [1] is 93%; in test [3], 93% (inactive); in test [4], 82.2% (inactive); in test [5], 88.2% (inactive); in test [6] (setting [9]) it was 83%; in test [6] (setting [10]) it was 88.2%. Also, the Her2 level in test [2] was 87% (inactive). In test [6] (H69AR cells + 2 uM doxorubicin), the differential viability (reversal) was 5.25% (inactive). The inhibition in test [7] is -0.53% (inactive); in test [8] it was 8.69% (inactive).
As for `CCCCNc1cc(C)oc(=O)c1C(C)=O`, the viability in test [1] is 94.5%; in test [3] it was 94.5% (inactive); in test [4], 105% (inactive); in test [5], 97.9% (inactive); in test [6] (setting [9]), 90.9%; in test [6] (setting [10]), 97.9%. Besides, the Her2 level in test [2] is 107% (inactive). In addition, in test [6] (H69AR cells + 2 uM doxorubicin), the differential viability (reversal) was 7% (inactive). The inhibition in test [7] was -4.86% (inactive); in test [8] it was 3.28% (inactive).
`O=C(Cn1cnc2c(nnn2Cc2ccccc2)c1=O)c1ccc(Cl)cc1`: the viability in test [1] is 93.5%; in test [3], 93.5% (inactive); in test [4] it was 84.5% (inactive); in test [5] it was 97.1% (inactive); in test [6] (setting [9]), 88.6%; in test [6] (setting [10]), 97.1%. In test [2], the Her2 level is 110% (inactive). The differential viability (reversal) in test [6] (H69AR cells + 2 uM doxorubicin) was 8.5% (inactive). Moreover, the inhibition in test [7] is -3.46% (inactive); in test [8] it was -0.17% (inactive).
As for `O=C(CCOc1ccccc1)NCc1ccccc1`, the viability in test [1] was 122%; in test [3], 122% (inactive); in test [4], 89.9% (inactive); in test [5], 89.6% (inactive); in test [6] (setting [9]), 90%; in test [6] (setting [10]), 89.6%. In test [2], the Her2 level was 102% (inactive). In addition, the differential viability (reversal) in test [6] (H69AR cells + 2 uM doxorubicin) is -0.41% (inactive). Moreover, the inhibition in test [7] is 4.03% (inactive); in test [8] it was 28.9% (inactive).
Regarding `O=C(CCN1CCc2ccccc2C1)Nc1ccc2c(c1)OCO2`, the viability is 88.5% in test [1]; 88.5% (inactive) in test [3]; 84.4% (inactive) in test [4]; 87.1% (inactive) in test [5]; 105% in test [6] (setting [9]); 87.1% in test [6] (setting [10]). Also, the Her2 level in test [2] was 94% (inactive). Also, the differential viability (reversal) in test [6] (H69AR cells + 2 uM doxorubicin) is -18.3% (inactive). Further, the inhibition was -4.4% (inactive) in test [7] and 0.81% (inactive) in test [8].
On to `CS(=O)(=O)N1CCN(c2ccccc2NC(=O)c2ccc(-c3ccc(Cl)cc3Cl)o2)CC1`, for which the viability in test [1] was 78.5%; in test [3], 78.5% (inactive); in test [4] it was 76.7% (inactive); in test [5] it was 86.4% (inactive); in test [6] (setting [9]), 76.2%; in test [6] (setting [10]), 86.4%. In test [2], the Her2 level is 96.5% (inactive). The differential viability (reversal) in test [6] (H69AR cells + 2 uM doxorubicin) is 10.2% (inactive). The inhibition was -2.93% (inactive) in test [7] and -3.49% (inactive) in test [8].
Regarding `Cn1c(=O)c2c(nc(CN3CCOCC3)n2CC(O)CO)n(C)c1=O` (stereo not given), the viability was 111% in test [1]; 111% (inactive) in test [3]; 104% (inactive) in test [4]; 86.2% (inactive) in test [5]; 91.1% in test [6] (setting [9]); 86.2% in test [6] (setting [10]). Moreover, the Her2 level in test [2] is 107% (inactive). Besides, the differential viability (reversal) in test [6] (H69AR cells + 2 uM doxorubicin) was -4.93% (inactive). Further, the inhibition in test [7] was -3.9% (inactive); in test [8] it was 2.46% (inactive).
